From ChEMBL document CHEMBL1154286, “The discovery and optimisation of pyrido[2,3-d]pyrimidine-2,4-diamines as potent and selective inhibitors of mTOR kinase” (Bioorg Med Chem Lett, 2009) come the findings set out here.

The structures appear in SMILES notation.

A short description of test [1]: Inhibition of mTOR in human HeLa cells using 4E-BP1 substrate by ELISA. It counts as cell-based. An outline of the steps:
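Full-length mTOR immunoprecipitated from HeLa cytoplasmic extract; recombinant 4E-BP1 protein as substrate; ATP at 50 µM; phosphorylated product detected by ELISA. Values are the mean of at least 3 determinations, with variability around the mean <50%.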
A general note: An ELISA detects its analyte on a solid surface through an enzyme-linked reagent.

Test [2] deals with Serine/threonine-protein kinase mTOR (Homo sapiens) (UniProt P42345). The test is described as follows: Inhibition of mTOR in human HeLa cells using 4E-BP1 substrate at 10 uM by ELISA. It counts as cell-based.
For test [3], the target named is Serine/threonine-protein kinase ATR (Homo sapiens, UniProt Q13535). The test is described as follows: Inhibition of ATR.
The target in test [4] is DNA-dependent protein kinase catalytic subunit (Homo sapiens, UniProt P78527). Put plainly: Inhibition of DNA-PK.
DNA-dependent protein kinase catalytic subunit, sequence (P78527 whole entry): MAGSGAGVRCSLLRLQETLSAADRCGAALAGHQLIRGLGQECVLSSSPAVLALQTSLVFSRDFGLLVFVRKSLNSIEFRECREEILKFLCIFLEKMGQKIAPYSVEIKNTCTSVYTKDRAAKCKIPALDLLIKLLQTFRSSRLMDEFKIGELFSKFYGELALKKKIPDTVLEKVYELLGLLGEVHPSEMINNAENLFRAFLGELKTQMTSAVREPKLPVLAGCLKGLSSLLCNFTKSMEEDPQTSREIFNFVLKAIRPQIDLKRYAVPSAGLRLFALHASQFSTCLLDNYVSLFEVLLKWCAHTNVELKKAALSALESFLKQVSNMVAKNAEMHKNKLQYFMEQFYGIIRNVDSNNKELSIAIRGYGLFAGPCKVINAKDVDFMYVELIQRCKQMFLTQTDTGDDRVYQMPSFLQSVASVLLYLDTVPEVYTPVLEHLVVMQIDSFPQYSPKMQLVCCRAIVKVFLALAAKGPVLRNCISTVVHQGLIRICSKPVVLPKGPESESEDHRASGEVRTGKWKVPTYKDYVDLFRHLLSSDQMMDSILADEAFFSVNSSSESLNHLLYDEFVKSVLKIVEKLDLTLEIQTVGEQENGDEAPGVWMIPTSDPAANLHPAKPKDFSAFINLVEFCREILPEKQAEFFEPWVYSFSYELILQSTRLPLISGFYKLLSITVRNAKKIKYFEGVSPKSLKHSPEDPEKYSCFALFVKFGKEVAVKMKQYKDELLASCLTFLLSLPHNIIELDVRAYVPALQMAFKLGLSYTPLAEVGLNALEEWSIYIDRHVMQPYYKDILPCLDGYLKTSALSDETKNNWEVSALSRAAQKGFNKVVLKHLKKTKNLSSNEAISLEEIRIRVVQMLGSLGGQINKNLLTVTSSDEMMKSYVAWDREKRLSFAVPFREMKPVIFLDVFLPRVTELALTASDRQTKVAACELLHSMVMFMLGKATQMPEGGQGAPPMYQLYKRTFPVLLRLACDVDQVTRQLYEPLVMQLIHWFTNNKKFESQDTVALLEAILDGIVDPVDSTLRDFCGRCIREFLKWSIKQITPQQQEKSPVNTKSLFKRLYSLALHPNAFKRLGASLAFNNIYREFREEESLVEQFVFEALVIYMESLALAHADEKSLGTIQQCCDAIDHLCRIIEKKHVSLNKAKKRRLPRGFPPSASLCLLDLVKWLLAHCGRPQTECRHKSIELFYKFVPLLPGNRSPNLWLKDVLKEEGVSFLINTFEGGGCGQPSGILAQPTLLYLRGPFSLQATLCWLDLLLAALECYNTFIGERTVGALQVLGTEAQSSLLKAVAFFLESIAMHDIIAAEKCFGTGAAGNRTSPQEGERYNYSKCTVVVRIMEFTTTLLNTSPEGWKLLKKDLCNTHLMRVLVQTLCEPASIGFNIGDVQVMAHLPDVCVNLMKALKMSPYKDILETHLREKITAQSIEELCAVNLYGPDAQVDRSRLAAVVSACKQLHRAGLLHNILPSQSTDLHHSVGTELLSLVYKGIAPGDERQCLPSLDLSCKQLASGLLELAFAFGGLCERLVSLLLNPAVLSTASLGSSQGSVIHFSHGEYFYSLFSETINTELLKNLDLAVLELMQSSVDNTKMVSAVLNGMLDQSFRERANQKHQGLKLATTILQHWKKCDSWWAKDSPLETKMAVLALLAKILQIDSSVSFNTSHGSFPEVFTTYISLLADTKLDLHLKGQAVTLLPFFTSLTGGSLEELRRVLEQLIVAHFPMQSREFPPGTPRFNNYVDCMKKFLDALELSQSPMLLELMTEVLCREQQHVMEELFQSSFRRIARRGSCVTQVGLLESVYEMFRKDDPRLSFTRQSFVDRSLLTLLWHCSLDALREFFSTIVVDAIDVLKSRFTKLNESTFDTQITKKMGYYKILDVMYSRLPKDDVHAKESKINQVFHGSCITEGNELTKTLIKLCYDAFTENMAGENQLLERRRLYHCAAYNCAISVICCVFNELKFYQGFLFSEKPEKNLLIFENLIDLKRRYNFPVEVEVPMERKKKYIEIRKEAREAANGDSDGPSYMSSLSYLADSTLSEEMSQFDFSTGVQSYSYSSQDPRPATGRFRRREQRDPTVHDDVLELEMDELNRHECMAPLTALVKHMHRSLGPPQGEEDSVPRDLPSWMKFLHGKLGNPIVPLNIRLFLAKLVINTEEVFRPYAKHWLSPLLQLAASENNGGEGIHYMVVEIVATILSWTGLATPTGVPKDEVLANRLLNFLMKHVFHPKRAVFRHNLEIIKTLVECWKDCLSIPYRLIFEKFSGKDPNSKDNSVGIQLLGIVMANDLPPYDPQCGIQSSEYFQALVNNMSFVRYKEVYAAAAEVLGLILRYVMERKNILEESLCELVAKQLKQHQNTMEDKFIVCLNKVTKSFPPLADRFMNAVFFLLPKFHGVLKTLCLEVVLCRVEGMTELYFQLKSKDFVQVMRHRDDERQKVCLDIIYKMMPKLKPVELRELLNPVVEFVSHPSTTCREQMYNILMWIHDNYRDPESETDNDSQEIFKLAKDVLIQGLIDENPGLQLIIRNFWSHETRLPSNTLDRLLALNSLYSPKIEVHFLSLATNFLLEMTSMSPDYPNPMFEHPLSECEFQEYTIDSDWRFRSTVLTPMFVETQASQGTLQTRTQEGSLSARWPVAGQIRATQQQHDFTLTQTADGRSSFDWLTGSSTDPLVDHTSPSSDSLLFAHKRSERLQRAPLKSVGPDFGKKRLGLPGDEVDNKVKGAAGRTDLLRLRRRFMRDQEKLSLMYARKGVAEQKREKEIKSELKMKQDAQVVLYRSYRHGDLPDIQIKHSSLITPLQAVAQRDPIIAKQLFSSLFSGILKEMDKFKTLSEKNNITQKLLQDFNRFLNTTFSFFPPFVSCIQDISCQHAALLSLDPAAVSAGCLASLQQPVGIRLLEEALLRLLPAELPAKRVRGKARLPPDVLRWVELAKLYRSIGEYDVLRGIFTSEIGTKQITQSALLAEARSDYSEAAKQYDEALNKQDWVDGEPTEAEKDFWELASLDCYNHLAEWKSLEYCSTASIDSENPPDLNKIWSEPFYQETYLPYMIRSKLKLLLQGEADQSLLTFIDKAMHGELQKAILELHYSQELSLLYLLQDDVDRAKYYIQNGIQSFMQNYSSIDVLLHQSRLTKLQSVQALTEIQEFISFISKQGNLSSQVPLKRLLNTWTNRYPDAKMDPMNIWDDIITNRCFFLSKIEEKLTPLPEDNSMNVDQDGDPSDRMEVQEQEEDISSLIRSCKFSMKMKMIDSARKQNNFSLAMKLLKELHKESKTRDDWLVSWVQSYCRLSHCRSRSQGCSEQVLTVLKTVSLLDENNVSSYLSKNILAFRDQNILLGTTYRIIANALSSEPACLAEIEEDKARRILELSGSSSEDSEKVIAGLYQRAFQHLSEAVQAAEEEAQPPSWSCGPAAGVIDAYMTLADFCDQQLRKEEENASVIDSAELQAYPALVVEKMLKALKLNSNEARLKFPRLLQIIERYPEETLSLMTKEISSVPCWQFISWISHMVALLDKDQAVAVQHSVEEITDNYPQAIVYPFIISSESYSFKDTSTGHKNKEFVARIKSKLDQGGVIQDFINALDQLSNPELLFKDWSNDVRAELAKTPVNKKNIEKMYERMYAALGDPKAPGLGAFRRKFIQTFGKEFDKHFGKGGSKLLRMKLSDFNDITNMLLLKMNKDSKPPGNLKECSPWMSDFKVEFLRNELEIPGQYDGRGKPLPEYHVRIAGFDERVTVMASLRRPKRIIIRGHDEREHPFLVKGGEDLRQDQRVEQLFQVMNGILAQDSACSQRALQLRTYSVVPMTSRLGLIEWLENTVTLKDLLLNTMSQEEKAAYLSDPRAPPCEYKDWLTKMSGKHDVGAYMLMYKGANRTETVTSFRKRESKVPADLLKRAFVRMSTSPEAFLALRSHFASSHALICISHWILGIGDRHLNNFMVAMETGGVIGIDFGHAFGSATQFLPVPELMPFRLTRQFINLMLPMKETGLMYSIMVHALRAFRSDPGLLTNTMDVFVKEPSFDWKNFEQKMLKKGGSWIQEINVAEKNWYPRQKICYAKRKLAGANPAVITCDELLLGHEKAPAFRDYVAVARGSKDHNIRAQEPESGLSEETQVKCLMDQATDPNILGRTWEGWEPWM
The next test deals with T47D. Put plainly: Antiproliferative activity against human T47D cells after 120 hrs by SRB assay. It counts as functional. In general terms: The SRB assay estimates cell density from bound dye.

`C[C@@H]1CN(c2nc(N3CCOCC3)c3ccc(-c4cccc(CO)c4)nc3n2)C[C@H](C)O1`: the IC50 – broadly, the concentration at which inhibition is half-maximal – in test [1] came to 93 nM. `C[C@@H]1CN(c2nc(N3CCOCC3)c3ccc(Nc4ccncc4)nc3n2)C[C@H](C)O1`: in test [1], the IC50 came to 87 nM. Compound `CC1CCCN(c2nc(N3CCOCC3)c3cccnc3n2)C1` (stereo not drawn) yielded an IC50 in test [1] of 3000 nM. As for `C[C@H]1CCCCN1c1nc(N2CCCCC2)c2cccnc2n1`, the inhibition (usually the change of the read-out against control, counted positive when it falls) in test [2] was less than 30%. With `C[C@H]1COCCN1c1nc(N2CCOCC2)c2cccnc2n1`, in test [1], the IC50 was found to be 1800 nM. The compound `C[C@@H]1CN(c2nc(N3CCOCC3)c3ccc(-c4ccncc4)nc3n2)C[C@H](C)O1` displayed an IC50 in test [1] of 220 nM. For `C[C@@H]1CN(c2nc(N3CCOCC3)c3cccnc3n2)C[C@H](C)O1`, the IC50 in test [1] came to 1300 nM. The compound `C[C@@H]1CCCCN1c1nc(N2CCOCC2)c2cccnc2n1` registered an IC50 in test [1] of 1200 nM. Still for that read-out and setting: next, `C[C@@H]1CN(c2nc(N3CCOCC3)c3ccc(-c4ccccc4)nc3n2)C[C@H](C)O1`: 62 nM; `C[C@@H]1CN(c2nc(N3CCOCC3)c3ccc(Nc4ccccc4)nc3n2)C[C@H](C)O1`: 120 nM.

In turn, `CC1CCCCN1c1nc(N2CCOCC2)c2ccncc2n1` (stereo not drawn) had an inhibition in test [2] of less than 30%. On the same count and under the same terms, next, `CC1CCCCN1c1nc(N2CCOCC2)c2ccccc2n1` (stereo not drawn): less than 30%. Take `C[C@H]1CCCCN1c1nc(N2CCCOCC2)c2cccnc2n1`: the midpoint of inhibition in test [1], the IC50, lay at 4800 nM. `C[C@H]1CCCCN1c1nc(N2CCOCC2)c2cccnc2n1` had an IC50 in test [1] of 690 nM. Regarding `COc1ccc(-c2ccc3c(N4CCOCC4)nc(N4C[C@@H](C)O[C@@H](C)C4)nc3n2)cc1`, half-maximal inhibition in test [1] (IC50) was put at 45 nM. Still for that read-out and setting: next, `C[C@@H]1CN(c2nc(N3CCOCC3)c3ccc(-c4ccc(O)c(CO)c4)nc3n2)C[C@H](C)O1`: 37 nM; `C[C@@H]1CN(c2nc(N3CCOCC3)c3ccc(-c4cccc(O)c4)nc3n2)C[C@H](C)O1`: 53 nM. Turning to `CC1CCCCN1c1nc(N2CCOCC2)c2ncccc2n1` (stereo not drawn), the inhibition in test [2] is less than 30%.

`CC1CCCCN1c1nc(N2CCOCC2)c2cccnc2n1` (racemic): half-maximal inhibition in test [1] (IC50) required 1000 nM.

Compound `C[C@@H]1CN(c2nc(N3CCOCC3)c3ccc(-c4ccc(O)cc4)nc3n2)C[C@H](C)O1` showed an IC50 in test [1] of 39 nM.

In test [1], `C[C@@H]1CN(c2nc(N3CCOCC3)c3ccc(-c4ccoc4)nc3n2)C[C@H](C)O1` returned an IC50 of 120 nM. For the compound `c1cnc2nc(N3CCOCC3)nc(N3CCOCC3)c2c1`, the inhibition in test [2] is less than 30%. Turning to `COc1ccc(-c2ccc3c(N4CCOCC4)nc(N4C[C@@H](C)O[C@@H](C)C4)nc3n2)cc1CO` [Ku-0063794], the figures for the concentration for half-maximal inhibition (IC50) in test [1], in test [3] and in test [4] were 16 nM, more than 10000 nM and more than 10000 nM, respectively. Halving of growth in the test on T47D (GI50) required 350 nM. With `COc1cccc(-c2ccc3c(N4CCOCC4)nc(N4C[C@@H](C)O[C@@H](C)C4)nc3n2)c1`, in test [1], half-maximal inhibition (IC50) was put at 490 nM. On to `C[C@@H]1CN(c2nc(N3CCOCC3)c3ccc(-c4ccsc4)nc3n2)C[C@H](C)O1`, for which, in test [1], half-maximal inhibition (IC50) required 33 nM.
